Screening results: PubChem, several laboratories
MPTP block: mitochondrial permeability transition pore inhibitors, primary screen, biochemical, isolated mouse mitochondria, absorbance | Ca2+ swelling absorbance, 30 min | inhibition, % at 10 µM | 360,000 tested, 1.4% active | AID 602449, 2012;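 active = inhibition of 50% or more, scaled per plate between neutral and stimulator controls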
ATG4B inhibitor: ATG4B protease inhibitors, primary screen, biochemical, fluorescence, uHTS; ATG4B cleavage of LC3-PLA2, NBD-HPC fluorescence, 1 h; 340,000 tested, 0.51% active; AID 504462, 2011; Cysteine protease ATG4B (Homo sapiens), Q9Y4P1; inhibition, % at 8.33 µM; in the data active = inhibition above about 40%
Target sequence (Q9Y4P1 whole entry, looked up): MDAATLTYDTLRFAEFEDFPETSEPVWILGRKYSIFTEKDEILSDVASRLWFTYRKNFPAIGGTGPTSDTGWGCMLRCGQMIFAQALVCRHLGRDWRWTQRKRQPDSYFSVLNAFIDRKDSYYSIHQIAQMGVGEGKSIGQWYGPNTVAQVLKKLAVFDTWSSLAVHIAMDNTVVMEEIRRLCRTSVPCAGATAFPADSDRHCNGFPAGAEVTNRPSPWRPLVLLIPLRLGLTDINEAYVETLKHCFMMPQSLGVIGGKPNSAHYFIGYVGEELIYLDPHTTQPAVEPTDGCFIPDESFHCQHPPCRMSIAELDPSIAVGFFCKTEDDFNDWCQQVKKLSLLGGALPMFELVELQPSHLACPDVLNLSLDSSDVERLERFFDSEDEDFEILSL
SMARCA2 act: SMARCA2 (BRM) function activators, primary screen, cell-based, luminescence, high throughput. MG213 cells, MMTV-luciferase reporter, dexamethasone, overnight. activation, % at 9.1 µM. 370,000 tested, 1% active. AID 652017, 2013; in the data active = activation above about 7.8%
MC4R antagonist: MC4R antagonists of cAMP signaling, primary screen, cell-based, TR-FRET, antagonist arm of biased-ligand search. Melanocortin receptor 4 (Homo sapiens), P32245. MC4R-expressing cells, MTII-stimulated cAMP, LANCE TR-FRET. inhibition, % at 6.5 µM. 360,000 tested, 0.48% active;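 active = inhibition above its plate's cutoff, the mean of tested wells on that plate plus 3 SD, cut at about 29% in these data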
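system = U2OS cells with stable human MC4R expression | also added = Melanotan II challenge after compound preincubation | dosing = one concentration, 6.5 µM nominal | incubation = compound 30 min, challenge 1 h, detection 1 h | measured by = TR-FRET with Eu-cAMP and labeled anti-cAMP, 671 nm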
MC4R ag barr: MC4R agonists recruiting beta-arrestin, primary screen, cell-based, luminescence, agonist arm of biased-ligand search. activation, % at 8.9 µM. U2OS MC4R beta-arrestin complementation; percent of melanotan II response, DMSO zero. 360,000 tested, 0.98% active. AID 540308, 2011;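 active = activation above a per-plate cutoff, the mean activation of sample wells on that plate plus 3 SD, cut at about 8% in these data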
MPTP counter: fluorescence retest of MPTP screen hits in isolated mitochondria, single concentration; shares compounds with MPTP block; membrane potential, Rhodamine 123 fluorescence; inhibition, % at 10 µM; 5,000 tested, 78% active; in the data active = inhibition above about 22%
MPTP abs DR: mitochondrial permeability transition pore inhibitors, dose response, biochemical, absorbance, uHTS hits; IC50, µM; 780 tested, 58% active; isolated mitochondria swelling; AID 651561, 2012; shares compounds with MPTP block; in the data active = IC50 below about 20 µM
MPTP cs DR: fluorescent counter-screen in isolated mitochondria, dose response, counter-screen for MPTP inhibitor project, biochemical, fluorescence, uHTS hits; shares compounds with MPTP block; isolated mitochondria counterscreen, fluorescence read-out; IC50, µM; 780 tested, 49% active; AID 651564, 2012; in the data active = IC50 below about 80 µM
Hits are given with their value. Sampled rows, rich in hits. Any-hit rate of the full collection: about 4.1%.

`Cc1c(C(=O)Oc2ccc(F)cc2)sc2ncn(Cc3cccc(F)c3)c(=O)c12` gave MPTP block inactive, ATG4B inhibitor inactive, SMARCA2 act inactive, MC4R antagonist inactive and MC4R ag barr inactive.
`Cc1nc2ccccc2c(N)c1C(=O)/C=C/c1ccccc1` gave MPTP block 96, ATG4B inhibitor inactive, SMARCA2 act inactive, MC4R antagonist inactive, MC4R ag barr inactive and MPTP counter 84.
O=C(COCc1ccccc1)N1CC[C@H]2[C@H](CCCN2Cc2ccc(F)cc2)C1 was read as SMARCA2 act inactive.
Screening O=C(c1ccccc1)N1CC[C@H]2[C@H](CCCN2Cc2ccccc2)C1 returned SMARCA2 act inactive.
For c1cc(-c2nnc3n2N=C(c2ccc4c(c2)OCO4)CS3)ccn1 the results were SMARCA2 act inactive.
Screening CN1CCC(Oc2ccccc2Sc2ccccc2)CC1 returned MPTP block 92, ATG4B inhibitor inactive, SMARCA2 act inactive, MC4R antagonist inactive, MC4R ag barr inactive, MPTP counter inactive, MPTP abs DR 10 and MPTP cs DR 34.
For CCN(CC)C(=O)CC[C@H]1CC[C@]2(CCCN(Cc3nccn3C)C2)O1 the results were SMARCA2 act inactive.
`CS(=O)(=O)c1cccc(C(=O)OCC(=O)c2ccc3c(c2)OCCO3)c1` gave MPTP block inactive, ATG4B inhibitor inactive, SMARCA2 act inactive, MC4R antagonist inactive and MC4R ag barr inactive.
CC(=O)Nc1cccc(NC(=O)c2cccc3cccnc23)c1 was read as MPTP block inactive, ATG4B inhibitor inactive, SMARCA2 act inactive, MC4R antagonist inactive and MC4R ag barr inactive.
`COc1ccccc1CCC[C@@H](CCS(=O)(=O)C(C)C)CC1CCCCC1` gave SMARCA2 act inactive.
Screening COC(=O)C1CN(C2CCCC2)CCS(=O)(=O)N1Cc1cn(Cc2ccccc2)nn1 (centres undefined) returned SMARCA2 act inactive.
`Cc1ccc2cc(/C=N/NC(=O)c3ccccc3O)c(Cl)nc2c1` gave MPTP block 61.4, ATG4B inhibitor inactive, SMARCA2 act inactive, MC4R antagonist inactive, MC4R ag barr inactive and MPTP counter 82.3.
CC1CCc2sc(C(=O)NCc3ccc(F)cc3)cc2C1 (centres undefined) was read as MPTP block 58, ATG4B inhibitor inactive, SMARCA2 act inactive, MC4R antagonist inactive, MC4R ag barr inactive and MPTP counter 62.
Cc1ccc(OCc2ccc(C(=O)NN)o2)c([N+](=O)[O-])c1 was read as MPTP block inactive, ATG4B inhibitor inactive, SMARCA2 act inactive, MC4R antagonist inactive and MC4R ag barr inactive.
`FC(F)Sc1ccc(NC(=S)NC2CCCCC2)cc1` gave MPTP block 101, ATG4B inhibitor inactive, SMARCA2 act inactive, MC4R antagonist inactive, MC4R ag barr inactive and MPTP counter 79.
C[C@@H]1CCCCO[C@@H](CN(C)C(=O)Nc2ccc(C(F)(F)F)cc2)[C@@H](C)CN([C@H](C)CO)C(=O)c2cc(NS(=O)(=O)c3ccc(Cl)cc3)ccc2O1 was read as SMARCA2 act inactive.
`CC(C)(C)c1ccc(OCCNC(=S)Nc2ccccc2)cc1` gave MPTP block 92.5, ATG4B inhibitor inactive, SMARCA2 act inactive, MC4R antagonist inactive, MC4R ag barr inactive and MPTP counter 89.5.
Screening CN1CCN(C(c2ccc(Br)cc2)c2cc(Cl)c3cccnc3c2O)CC1 (centres undefined) returned MPTP block 76.4, ATG4B inhibitor inactive, SMARCA2 act inactive, MC4R antagonist inactive, MC4R ag barr inactive and MPTP counter inactive.
`CCN(CC)S(=O)(=O)c1cccc(NC(=O)CNc2cccc(S(=O)(=O)N3CCOCC3)c2)c1` gave MPTP block 72, ATG4B inhibitor inactive, MC4R antagonist inactive, MC4R ag barr inactive and MPTP counter 97.
`N#CCc1ccc(NC(=O)Nc2cccc(Cl)c2)cc1` gave MPTP block 89.7, ATG4B inhibitor inactive, SMARCA2 act inactive, MC4R antagonist inactive, MC4R ag barr inactive and MPTP counter 106.9.
For CN(C)c1ccc(NS(=O)(=O)c2cc(Cl)ccc2Cl)cc1 the results were MPTP block inactive, ATG4B inhibitor inactive, SMARCA2 act inactive, MC4R antagonist inactive and MC4R ag barr inactive.
Cc1ccc2[nH]c(=O)c(CN(CCCN(C)C)C(=S)NCCc3ccccc3)cc2c1 was read as MPTP block 86, ATG4B inhibitor inactive, SMARCA2 act inactive, MC4R antagonist inactive, MC4R ag barr inactive, MPTP counter inactive, MPTP abs DR 12 and MPTP cs DR inactive.
Screening Cc1nn(-c2ccccc2)c(Cl)c1/C=C1\SC(=S)NC1=O returned MPTP block 54, ATG4B inhibitor inactive, SMARCA2 act inactive, MC4R antagonist inactive, MC4R ag barr inactive and MPTP counter 66.
O=C(CCCN1C(=O)/C(=C\c2cccs2)SC1=S)Nc1cc([N+](=O)[O-])ccc1O was read as MPTP block 74, ATG4B inhibitor inactive, SMARCA2 act inactive, MC4R antagonist inactive, MC4R ag barr inactive and MPTP counter 64.
For CCCCCCCCN1C(=O)[C@@H](CC(=O)N2CCN(C(=O)C3CC3)CC2)C[C@@]2(C(=O)OC)C1=C[C@H](C(C)(C)C)O[C@@H]2C the results were SMARCA2 act inactive.
`COc1ccc(/C(C)=N/OCC(=O)N=Nc2c(O)[nH]c3ccc(Br)cc23)cc1` gave MPTP block 57, ATG4B inhibitor inactive, SMARCA2 act inactive, MC4R antagonist inactive, MC4R ag barr inactive, MPTP counter inactive, MPTP abs DR inactive and MPTP cs DR 10.
COc1ccccc1NC(=O)Nc1ccc(F)c(F)c1 was read as MPTP block 81, ATG4B inhibitor inactive, SMARCA2 act inactive, MC4R antagonist inactive, MC4R ag barr inactive and MPTP counter 68.
`Cc1ccc2nc(SCC(=O)Nc3ccc(C)c([N+](=O)[O-])c3)[nH]c2c1` gave MPTP block inactive, ATG4B inhibitor inactive, SMARCA2 act inactive, MC4R antagonist inactive and MC4R ag barr inactive.
For S=C(NCc1ccco1)Nc1ccc(Oc2ccc(Cl)cc2)cc1 the results were MPTP block 72.9, ATG4B inhibitor inactive, SMARCA2 act inactive, MC4R antagonist inactive, MC4R ag barr inactive and MPTP counter 89.8.
